# Several values for one entry are separate records, joined by “and”; a condition that tells them apart may be missing. Equal entries are not always repeated.
# Tests used:
# [1] = test system: U2OS; assay: Multiplex assay against U2OS; type: toxicity, cell-based; settings: human
# In short: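 Cells were classed with CellPathfinder machine-learning gating, first as Hoechst high-intensity objects or normal cells, then (normal cells) as healthy, pyknosed or fragmented nuclei, and finally (pyknosed cells) as mitotic or apoptotic. Staining of live cells at seeding used Hoechst33342, BioTracker Green Microtubule Cytoskeleton Dye, MitoTracker Red and Annexin V Alexa Fluor 680, with imaging on a CQ1 microscope at 37°C and 5% CO2 after compound addition. Tubulin, mitochondrial-mass and membrane-permeability phenotypes are per cents of healthy-nucleus cells.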
# [2] = test system: U2OS; assay: Incucyte cell viability with U2OS; type: toxicity, cell-based; settings: human, 10 µM, compound concentration 10 uM; further: filed as whole numbers so only -1 and 0 and 1 occur
# [3] = 12 h, 1 µM, compound concentration 1 uM, replicate 1
# [4] = 12 h, 1 µM, compound concentration 1 uM, replicate 2
# [5] = 12 h, 10 µM, compound concentration 10 uM, replicate 1
# [6] = 12 h, 10 µM, compound concentration 10 uM, replicate 2
# [7] = 24 h, 1 µM, compound concentration 1 uM, replicate 1
# [8] = 24 h, 1 µM, compound concentration 1 uM, replicate 2
# [9] = 24 h, 10 µM, compound concentration 10 uM, replicate 1
# [10] = 24 h, 10 µM, compound concentration 10 uM, replicate 2
# [11] = 48 h, 10 µM, compound concentration 10 uM, replicate 1
# [12] = 48 h, 10 µM, compound concentration 10 uM, replicate 2
smiles,measurement,setting,value
Cc1c(Nc2ccc(S(=O)(=O)N3CCN(C)CC3)cc2F)nc2ccc(-c3cnn(C4CC4)c3)cn2c1=O,Population Apoptotic (%),[1]; [3],12%
same,Population Fragmented Nuclei (%),[1]; [3],4%
same,Population Healthy Nuclei (%),[1]; [3],91%
same,Population Hoechst High Intensity Objects (%),[1]; [3],2%
same,Population Membrane Permeable-Phenotype (%),[1]; [3],5%
same,Population Mitochondria Different-Phenotype (%),[1]; [3],15%
same,Population Mitotic Cells (%),[1]; [3],87%
same,Population Normal (%),[1]; [3],97%
same,Population Pyknosed Nuclei (%),[1]; [3],4%
same,Population Tubulin-Different-Phenotype (%),[1]; [3],18%
same,Total Cell Count,[1]; [3],160
same,Population Apoptotic (%),[1]; [4],0%
same,Population Fragmented Nuclei (%),[1]; [4],5%
same,Population Healthy Nuclei (%),[1]; [4],93%
same,Population Hoechst High Intensity Objects (%),[1]; [4],8%
same,Population Membrane Permeable-Phenotype (%),[1]; [4],10%
same,Population Mitochondria Different-Phenotype (%),[1]; [4],17%
same,Population Mitotic Cells (%),[1]; [4],100%
same,Population Normal (%),[1]; [4],91%
same,Population Pyknosed Nuclei (%),[1]; [4],1%
same,Population Tubulin-Different-Phenotype (%),[1]; [4],15%
same,Total Cell Count,[1]; [4],119
same,Population Apoptotic (%),[1]; [5],29% and 44%
same,Population Fragmented Nuclei (%),[1]; [5],21% and 30%
same,Population Healthy Nuclei (%),[1]; [5],73% and 60%
same,Population Hoechst High Intensity Objects (%),[1]; [5],34% and 46%
same,Population Mitotic Cells (%),[1]; [5],70% and 55%
same,Population Normal (%),[1]; [5],65% and 53%
same,Population Pyknosed Nuclei (%),[1]; [5],5% and 8%
same,Population Tubulin-Different-Phenotype (%),[1]; [5],12% and 27%
same,Total Cell Count,[1]; [5],201 and 120
same,Population Fragmented Nuclei (%),[1]; [6],56%
same,Population Healthy Nuclei (%),[1]; [6],42% and 39%
same,Population Hoechst High Intensity Objects (%),[1]; [6],41% and 58%
same,Population Membrane Permeable-Phenotype (%),[1]; [6],17% and 8%
same,Population Mitochondria Different-Phenotype (%),[1]; [6],11% and 23%
same,Population Mitotic Cells (%),[1]; [6],80% and 35%
same,Population Normal (%),[1]; [6],58% and 41%
same,Population Pyknosed Nuclei (%),[1]; [6],1% and 3%
same,Population Tubulin-Different-Phenotype (%),[1]; [6],11% and 8%
same,Population Apoptotic (%),[1]; [7],0%
same,Population Fragmented Nuclei (%),[1]; [7],1%
same,Population Healthy Nuclei (%),[1]; [7],95%
same,Population Hoechst High Intensity Objects (%),[1]; [7],1%
same,Population Membrane Permeable-Phenotype (%),[1]; [7],7%
same,Population Mitochondria Different-Phenotype (%),[1]; [7],7%
same,Population Mitotic Cells (%),[1]; [7],100%
same,Population Normal (%),[1]; [7],98%
same,Population Pyknosed Nuclei (%),[1]; [7],2%
same,Population Tubulin-Different-Phenotype (%),[1]; [7],17%
same,Total Cell Count,[1]; [7],173
same,Population Apoptotic (%),[1]; [8],11%
same,Population Fragmented Nuclei (%),[1]; [8],4%
same,Population Healthy Nuclei (%),[1]; [8],89%
same,Population Hoechst High Intensity Objects (%),[1]; [8],3%
same,Population Membrane Permeable-Phenotype (%),[1]; [8],8%
same,Population Mitochondria Different-Phenotype (%),[1]; [8],29%
same,Population Mitotic Cells (%),[1]; [8],88%
same,Population Normal (%),[1]; [8],96%
same,Population Pyknosed Nuclei (%),[1]; [8],6%
same,Population Tubulin-Different-Phenotype (%),[1]; [8],20%
same,Total Cell Count,[1]; [8],122
same,Population Apoptotic (%),[1]; [9],29% and 32%
same,Population Fragmented Nuclei (%),[1]; [9],15% and 33%
same,Population Healthy Nuclei (%),[1]; [9],77% and 56%
same,Population Hoechst High Intensity Objects (%),[1]; [9],27% and 49%
same,Population Membrane Permeable-Phenotype (%),[1]; [9],14% and 7%
same,Population Mitochondria Different-Phenotype (%),[1]; [9],8% and 22%
same,Population Mitotic Cells (%),[1]; [9],70% and 67%
same,Population Normal (%),[1]; [9],72% and 50%
same,Population Pyknosed Nuclei (%),[1]; [9],6% and 10%
same,Population Tubulin-Different-Phenotype (%),[1]; [9],7% and 16%
same,Total Cell Count,[1]; [9],284 and 128
same,Population Apoptotic (%),[1]; [10],22% and 60%
same,Population Fragmented Nuclei (%),[1]; [10],56% and 58%
same,Population Healthy Nuclei (%),[1]; [10],41% and 37%
same,Population Hoechst High Intensity Objects (%),[1]; [10],40% and 58%
same,Population Membrane Permeable-Phenotype (%),[1]; [10],16% and 13%
same,Population Mitochondria Different-Phenotype (%),[1]; [10],9% and 23%
same,Population Mitotic Cells (%),[1]; [10],77% and 40%
same,Population Normal (%),[1]; [10],59% and 41%
same,Population Pyknosed Nuclei (%),[1]; [10],2% and 3%
same,Population Tubulin-Different-Phenotype (%),[1]; [10],8% and 13%
same,Population Apoptotic (%),[1]; [11],43%
same,Population Fragmented Nuclei (%),[1]; [11],23%
same,Population Healthy Nuclei (%),[1]; [11],67%
same,Population Hoechst High Intensity Objects (%),[1]; [11],39%
same,Population Membrane Permeable-Phenotype (%),[1]; [11],4%
same,Population Mitochondria Different-Phenotype (%),[1]; [11],8%
same,Population Mitotic Cells (%),[1]; [11],56%
same,Population Normal (%),[1]; [11],60%
same,Population Pyknosed Nuclei (%),[1]; [11],8%
same,Population Tubulin-Different-Phenotype (%),[1]; [11],18%
same,Total Cell Count,[1]; [11],130
same,Population Apoptotic (%),[1]; [12],71%
same,Population Fragmented Nuclei (%),[1]; [12],57%
same,Population Healthy Nuclei (%),[1]; [12],38%
same,Population Hoechst High Intensity Objects (%),[1]; [12],53%
same,Population Membrane Permeable-Phenotype (%),[1]; [12],11%
same,Population Mitochondria Different-Phenotype (%),[1]; [12],17%
same,Population Mitotic Cells (%),[1]; [12],28%
same,Population Normal (%),[1]; [12],46%
same,Population Pyknosed Nuclei (%),[1]; [12],3%
same,Population Tubulin-Different-Phenotype (%),[1]; [12],8%
same,Total Cell Count,[1]; [12],45
same,Growth Rate,"[2]; 0 h, replicate number 2, timepoint 0 hours",0
same,Growth Rate,"[2]; 6 h, replicate number 1, timepoint 6 hours",1
same,Growth Rate,"[2]; 12 h, replicate number 1, timepoint 12 hours",0
same,Growth Rate,"[2]; 18 h, replicate number 1, timepoint 18 hours",0
same,Growth Rate,"[2]; 18 h, replicate number 2, timepoint 18 hours",1
same,Growth Rate,"[2]; 24 h, replicate number 1, timepoint 24 hours",0
same,Growth Rate,"[2]; 24 h, replicate number 2, timepoint 24 hours",1
